According to ChEMBL document CHEMBL3112586, “Synthesis of neolignans as microtubule stabilisers” (Bioorg Med Chem, 2014):
pIC50: −log10 of the molar value. Activity calls are given as the source filed them. The calls are words filed in the database; no cut-off is given here.

Key:
Mus musculus [1] = experiment: Toxicity in Swiss albino mouse assessed as change in total haemoglobin level at 50 mg/kg, po (reference value: 11.39 +/- 0.84 g/dL); format: organism-based; set-up: dose 50 mg/kg, route oral; conditions: in vivo
Mus musculus [2] = experiment: Toxicity in Swiss albino mouse assessed as relative liver weight at 5 to 1000 mg/kg, po relative to control; format: organism-based; set-up: dose 5-1000 mg/kg, route oral; conditions: in vivo
Method in brief: (§1)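 One oral dose (5–1000 mg/kg; DMSO then 0.7% carboxymethyl cellulose vehicle; controls vehicle-only) was given to groups of 6 mice (3 male, 3 female). On day 7 the animals were sacrificed and necropsied for gross pathology. Absolute and relative weights of vital organs were recorded and compared with control.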

Mus musculus [3] = experiment: Toxicity in Swiss albino mouse assessed as relative spleen weight at 5 to 1000 mg/kg, po relative to control; format: organism-based; set-up: dose 5-1000 mg/kg, route oral; conditions: in vivo; method in brief: as §1
MDA-MB-231 [4] = experiment: Cytotoxicity against human MDA-MB-231 cells after 48 to 72 hrs by MTT assay; format: functional, cell-based
Method in brief: (§2)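 Cells in DMEM, 10% FBS, 37 °C, 5% CO2, plated and incubated 24 h; compounds diluted in phenol-red-free DMEM with 0.5% FBS, vehicle control; after exposure, MTT (5 mg/mL stock) added 3 h, formazan dissolved in DMSO, absorbance 570 nm; IC50 derived; podophyllotoxin and tamoxifen positive controls.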

MCF7 [5] = experiment: Cell cycle arrest in human MCF7 cells assessed as decrease in S phase at 5 to 30 uM after 24 hrs by propidium iodide staining-based FACS analysis relative to untreated control; format: functional
Method in brief: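 MCF-7 in DMEM, 10% FBS, 37 °C, 5% CO2; treated 24 h, harvested, washed cold PBS, resuspended 2 × 10⁶ cells/ml, fixed absolute ethanol, RNase A treated, propidium iodide (50 µg/mL) 30 min room temperature; DNA content by flow cytometry; phase distribution versus untreated control.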

Mus musculus [6] = experiment: Toxicity in Swiss albino mouse assessed as change in triglyceride level at 50 mg/kg, po (reference value: 121.45 +/- 24.02 mg/dL); format: organism-based; set-up: dose 50 mg/kg, route oral; conditions: in vivo
Mus musculus [7] = experiment: Toxicity in Swiss albino mouse assessed as change in creatinine level at 50 mg/kg, po (reference value: 0.63 +/- 0.18 mg/dL); format: organism-based; set-up: dose 50 mg/kg, route oral; conditions: in vivo
MDA-MB-231 [8] = experiment: Cell cycle arrest in human MDA-MB-231 cells assessed as increase in sub-diploid population after 24 hrs by propidium iodide staining-based FACS analysis; format: functional
Method in brief: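 MDA-MB-231 grown in DMEM with 10% FBS at 37 °C, 5% CO2; 24 h treatment, then cold-PBS wash, 2 × 10⁶ cells/ml, absolute-ethanol fixation, RNase A, propidium iodide 50 µg/mL for 30 min at room temperature; flow cytometric DNA content, sub-diploid fraction scored.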

Mus musculus [9] = experiment: Toxicity in Swiss albino mouse assessed as change in WBC count at 300 mg/kg, po (reference value: 14.2 +/- 7.49 X 10^3/mm'3); format: organism-based; set-up: dose 300 mg/kg, route oral; conditions: in vivo
Mus musculus [10] = experiment: Toxicity in Swiss albino mouse assessed as change in SGPT level at 5 mg/kg, po (reference value: 12.28 +/- 3.73 U/L); format: organism-based; set-up: dose 5 mg/kg, route oral; conditions: in vivo
Mus musculus [11] = experiment: Toxicity in Swiss albino mouse assessed as change in SGPT level at 50 mg/kg, po (reference value: 12.28 +/- 3.73 U/L); format: organism-based; set-up: dose 50 mg/kg, route oral; conditions: in vivo
Mus musculus [12] = experiment: Toxicity in Swiss albino mouse assessed as change in SGPT level at 300 mg/kg, po (reference value: 12.28 +/- 3.73 U/L); format: organism-based; set-up: dose 300 mg/kg, route oral; conditions: in vivo
MCF7 [13] = experiment: Cytotoxicity against human MCF7 cells after 24 hrs by MTT assay; format: functional, cell-based; conditions: MCF7, 24 h; method in brief: as §2
Mus musculus [14] = experiment: Toxicity in Swiss albino mouse assessed as absolute lungs weight at 5 to 1000 mg/kg, po relative to control; format: organism-based; set-up: dose 5-1000 mg/kg, route oral; conditions: in vivo
Mus musculus [15] = experiment: Toxicity in Swiss albino mouse assessed as absolute brain weight at 5 to 1000 mg/kg, po relative to control; format: organism-based; set-up: dose 5-1000 mg/kg, route oral; conditions: in vivo
Mus musculus [16] = experiment: Toxicity in Swiss albino mouse assessed as change in triglyceride level at 5 mg/kg, po (reference value: 121.45 +/- 24.02 mg/dL); format: organism-based; set-up: dose 5 mg/kg, route oral; conditions: in vivo
Mus musculus [17] = experiment: Toxicity in Swiss albino mouse assessed as relative lungs weight at 5 to 1000 mg/kg, po relative to control; format: organism-based; set-up: dose 5-1000 mg/kg, route oral; conditions: in vivo; method in brief: as §1
Mus musculus [18] = experiment: Toxicity in Swiss albino mouse assessed as change in SGPT level at 1000 mg/kg, po (reference value: 12.28 +/- 3.73 U/L); format: organism-based; set-up: dose 1000 mg/kg, route oral; conditions: in vivo
Mus musculus [19] = experiment: Toxicity in Swiss albino mouse assessed as relative heart weight at 5 to 1000 mg/kg, po relative to control; format: organism-based; set-up: dose 5-1000 mg/kg, route oral; conditions: in vivo; method in brief: as §1
Mus musculus [20] = experiment: Toxicity in Swiss albino mouse assessed as change in body weight at 50 mg/kg, po (reference value: 24.5 +/- 0.76 g); format: organism-based; set-up: dose 50 mg/kg, route oral; conditions: in vivo
Mus musculus [21] = experiment: Toxicity in Swiss albino mouse assessed as change in WBC count at 1000 mg/kg, po (reference value: 14.2 +/- 7.49 X 10^3/mm'3); format: organism-based; set-up: dose 1000 mg/kg, route oral; conditions: in vivo
Mus musculus [22] = experiment: Toxicity in Swiss albino mouse assessed as relative kidney weight at 5 to 1000 mg/kg, po relative to control; format: organism-based; set-up: dose 5-1000 mg/kg, route oral; conditions: in vivo; method in brief: as §1
MDA-MB-231 [23] = experiment: Cytotoxicity against human MDA-MB-231 cells after 72 hrs by MTT assay; format: functional, cell-based; conditions: MDA-MB-231, 72 h; method in brief: as §2
Mus musculus [24] = experiment: Toxicity in Swiss albino mouse assessed as morbidity at 5 to 1000 mg/kg, po; format: organism-based; set-up: dose 5-1000 mg/kg, route oral; conditions: in vivo
Method in brief: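 Swiss albino mice (3 male, 3 female per group, 20-25 g) were given one oral dose of 5, 50, 300 or 1000 mg/kg in DMSO/0.7% carboxymethyl cellulose, or vehicle. Mortality and signs of ill health were checked hourly on the dosing day, then daily for 7 days. Checks covered skin, mucous membranes, eyes, secretions, lachrymation, pilo-erection, respiration, gait, posture and response to handling.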

CCOC(=O)/C=C/c1ccc(O)c(/C(=C/c2ccc(O)cc2)C(=O)OCC)c1
Activity (Mus musculus [1]): 10.67 g/dL
Activity (Mus musculus [2]): Non-toxic
Activity (Mus musculus [3]): Non-toxic
Activity (MDA-MB-231 [4]): Active
Activity (MCF7 [5]): Active
Activity (Mus musculus [6]): 147.23 mg/dL
Activity (Mus musculus [7]): 1.45 mg/dL
Activity (MDA-MB-231 [8]): Dose-dependent effect
Activity (Mus musculus [9]): 13.76 ×10³ /mm3
Activity (Mus musculus [10]): 13.15 U/L
Activity (Mus musculus [11]): 12.52 U/L
Activity (Mus musculus [12]): 15.56 U/L
pIC50 (MCF7 [13]): 4.92
Activity (Mus musculus [14]): Non-toxic
Activity (Mus musculus [15]): Non-toxic
Activity (Mus musculus [16]): 106.46 mg/dL
Activity (Mus musculus [17]): Non-toxic
Activity (Mus musculus [18]): 21.95 U/L
Activity (Mus musculus [19]): Non-toxic
Activity (Mus musculus [20]): 24.83 g
Activity (Mus musculus [21]): 15.94 ×10³ /mm3
Activity (Mus musculus [22]): Non-toxic
pIC50 (MDA-MB-231 [23]): 6.35
Activity (Mus musculus [24]): Non-toxic
